≈ marks a conversion by molar mass, not a printed value. Calls of active or inactive are those of the source. No cut-off for these calls is given here.

The nature of experiment [1]: Antimicrobial activity against Leuconostoc dextranicum ATCC 8086 after 18 hrs by spectrophotometry. In kind it is functional, Leuconostoc mesenteroides subsp. dextranicum. To be noted: Leuconostoc mesenteroides, ATCC 8086, 18 h. In a few lines: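 Basal lactic-acid-bacteria medium with 0.2 µg/ml calcium pantothenate and 0.02 µg/ml pantethine; Phe and Tyr omitted, Trp at 3 µg/ml; phosphate raised fourfold and 100 µg/ml glutamine added. Aqueous stock (1 mg/ml) serially diluted, up to 200 µg/ml. Incubated at 30° for 18 h. Turbidity read at 625 nm against an uninoculated blank. MIC from at least six repeats.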

Experiment [2] relates to Lactiplantibacillus plantarum. Nature of the experiment: Antimicrobial activity against Lactobacillus plantarum ATCC 8014 after 18 hrs by spectrophotometry in presence of 40 ug/ml each of phenylalanine,tyrosine and tryptophan. In kind it is functional.
Another experiment relates to Escherichia coli. Briefly: Antimicrobial activity against Escherichia coli ATCC 9723 after 16 hrs by spectrophotometry. It is filed as functional. The note with it: ATCC 9723, 16 h. The gist of the method:
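Stock of 10 mg in 10 ml sterile water (slight warming), serially diluted into autoclaved medium tubes, tested up to 200 µg/ml. Incubated at 37° for 16 h after inoculation. Turbidity read at 625 nm against an uninoculated medium blank. MIC taken as the minimum inhibitory concentration, with controls and at least six repeat assays.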

Experiment [3] concerns Leuconostoc mesenteroides subsp. dextranicum. Briefly: (§1) Antimicrobial activity against Leuconostoc dextranicum ATCC 8086 after 18 hrs by spectrophotometry in presence of 40 ug/ml each of phenylalanine,tyrosine and tryptophan. It is filed as functional.
The test system of experiment [4] is Lactiplantibacillus plantarum. Briefly: Antimicrobial activity against Lactobacillus plantarum ATCC 8014 after 18 hrs by spectrophotometry. In kind it is functional. To be noted: ATCC 8014, 18 h. In a few lines: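 Basal lactic-acid-bacteria medium with 0.2 µg/ml calcium pantothenate and 0.02 µg/ml pantethine; phenylalanine and tyrosine omitted, and tryptophan lowered to 3 µg/ml; for this strain, Phe and Tyr at 1 µg/ml. Aqueous stock (1 mg/ml) serially diluted, up to 200 µg/ml. Incubated at 30° for 18 h. Absorbance read at 625 nm versus an uninoculated blank. MIC from at least six repeats.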

The nature of experiment [5]: as §1. In kind it is functional, Leuconostoc mesenteroides subsp. dextranicum. To be noted: Leuconostoc mesenteroides, ATCC 8086, 18 h.

As for `NC(Cc1ccc2ccccc2c1Br)C(=O)O` (racemic), the MIC (in experiment [1]; against Escherichia coli; in experiment [4]) was 200 µg/mL (≈ 680 µM) each time. For the same molecule, the MIC result in experiment [2] and in experiment [3] was “Active” throughout.

Take `NC(Cc1ccc2ccccc2c1)C(=O)O` (stereo not drawn): the MIC (in experiment [1]; in the experiment with Escherichia coli; in experiment [4]) was greater than 200 µg/mL in each case.

On to `NC(Cc1ccc2ccccc2c1Cl)C(=O)O` (racemic), for which the MIC in experiment [1] was 20 µg/mL (≈ 80.1 µM); against Escherichia coli, greater than 200 µg/mL; in experiment [4], 20 µg/mL (≈ 80.1 µM). Besides, the MIC result in experiment [2] and in experiment [3] was “Active” each time.

On to `NC(Cc1ccc(O)cc1Cl)C(=O)O` (stereo not drawn), for which the MIC in experiment [1] was 6 µg/mL (≈ 27.8 µM); in experiment [2] (ATCC 8014, 18 h), 200 µg/mL; in the experiment on Escherichia coli it was 2 µg/mL (≈ 9.27 µM); in experiment [5] it was 200 µg/mL; in experiment [4], 0.6 µg/mL (≈ 2.78 µM).

With `NC(Cc1cccc2ccccc12)C(=O)O` (stereo not drawn), the MIC in experiment [1] was 200 µg/mL (≈ 929 µM); with Escherichia coli, greater than 200 µg/mL; in experiment [4] it was 200 µg/mL (≈ 929 µM). In addition, the MIC entry in experiment [2] and in experiment [3] was “Active” in each case.
